ChEMBL document CHEMBL1687801, “Pharmacokinetics-pharmacodynamics of a respiratory syncytial virus fusion inhibitor in the cotton rat model” (Antimicrob Agents Chemother, 2010)
Values after ≈ are worked out from the molar mass of the structure shown.

Assays:
[1] = tested on: Respiratory syncytial virus; assay: Antiviral activity against respiratory syncytial virus long strain infected in cotton rat assessed as log reduction in epithelial lining fluid viral load at 25 mg/kg, sc single dose administered 24 hrs before viral infection by plaque assay; format: functional; details: route subcutaneous
How it was run: (§1)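 Cotton rats (60–100 g, six per dose cohort) received one s.c. dose of an aqueous slow-release nanocrystal suspension. At 24 h they were anesthetized with isoflurane and given 10⁶ PFU RSV Long intranasally in 0.1 ml. On day 4 lungs were lavaged once with 2.5 ml PBS. BALF supernatant was plaque-titrated on Vero cells (7 days, 37°C, methylene blue). Titers were urea-corrected to ELF; log reduction was taken versus untreated infected controls.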

[2] = Drug level in Sprague-Dawley rat plasma at 10 mg/kg, iv administered as single bolus dose measured after 3 hrs; format: ADME, organism-based; set-up: dose 10 mg/kg, route intravenous; details: read-out: Drug uptake
Plasma = assay: Drug level in cotton rat plasma at 12.5 - 200 mg/kg, sc administered as single dose measured after 24 hrs; format: ADME, organism-based; set-up: dose 200 mg/kg, route subcutaneous; details: in vivo
[3] = Clearance in Sprague-Dawley rat plasma at 10 mg/kg, iv administered as single bolus dose; format: ADME, organism-based; set-up: dose 10 mg/kg, route intravenous
[4] = Ratio of AUC (0 to 24 hrs) in Sprague-Dawley rat lung tissue to plasma; format: ADME
[5] = tested on: Respiratory syncytial virus; assay: Antiviral activity against respiratory syncytial virus long strain infected in cotton rat assessed as log reduction in epithelial lining fluid viral load at 25 mg/kg, sc single dose administered 24 hrs before viral infection by qRT-PCR assay; format: functional; details: route subcutaneous
How it was run: (§2)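 Nanocrystal suspension was given as a single s.c. dose to cotton rats (six per cohort). RSV Long (10⁶ PFU) was inoculated intranasally 24 h later. On day 4, BALF from a single 2.5 ml PBS lavage was lysed with DTT and lysis buffer, and RNA was extracted with an internal control. Monoplex real-time RT-PCR was run in duplicate against an eight-point 10-fold RSV RNA standard. Titers were urea-corrected to ELF; reduction was taken versus untreated controls.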

[6] = tested on: Respiratory syncytial virus; assay: Antiviral activity against respiratory syncytial virus long strain infected in cotton rat assessed as log reduction in epithelial lining fluid viral load at 12.5 mg/kg, sc single dose administered 24 hrs before viral infection by qRT-PCR assay; format: functional; details: route subcutaneous; how it was run: as §2
[7] = Drug level in cotton rat bronchoalveolar lavage fluid at 10 mg/kg, iv administered as single bolus dose measured after 3 hrs; format: ADME, organism-based, Lung; set-up: dose 10 mg/kg, route intravenous; details: read-out: Drug uptake
[8] = Drug level in cotton rat epithelial lining fluid at 10 mg/kg, iv administered as single bolus dose measured after 3 hrs; format: ADME, organism-based; set-up: dose 10 mg/kg, route intravenous; details: read-out: Drug uptake
Lung = assay: AUC (0 to 24 hrs) in Sprague-Dawley rat lung tissue at 10 mg/kg, iv administered as single bolus dose; format: ADME, organism-based; set-up: time < 24 hr, dose 10 mg/kg, route intravenous; details: in vivo
[9] = tested on: Respiratory syncytial virus; assay: Antiviral activity against respiratory syncytial virus long strain infected in cotton rat assessed as log reduction in epithelial lining fluid viral load at 100 mg/kg, sc single dose administered 24 hrs before viral infection by qRT-PCR assay; format: functional; details: route subcutaneous; how it was run: as §2
[10] = Volume of distribution at steady state in Sprague-Dawley rat plasma at 10 mg/kg, iv administered as single bolus dose; format: ADME, organism-based; set-up: dose 10 mg/kg, route intravenous; details: read-out: Vdss
[11] = tested on: Respiratory syncytial virus; assay: Antiviral activity against respiratory syncytial virus long strain infected in cotton rat assessed as log reduction in epithelial lining fluid viral load at 50 mg/kg, sc single dose administered 24 hrs before viral infection by qRT-PCR assay; format: functional; details: route subcutaneous; how it was run: as §2
[12] = tested on: Respiratory syncytial virus; assay: Antiviral activity against respiratory syncytial virus long strain infected in cotton rat assessed as maximum reduction in epithelial lining fluid viral load at 200 ng/ml plasma concentration; format: functional; set-up: scale not given: the % may be the effect or the level left
How it was run: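 Plasma was drawn at 24 h after single s.c. nanocrystal doses (12.5–200 mg/kg) to cotton rats, just before intranasal RSV inoculation, and assayed by LC-MS/MS. Individual day-4 plaque-assay ELF titer reductions were plotted against this plasma concentration and fitted to a simple E_max model, E = (E_max × C24h)/(C24h + EC50).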

[13] = AUC (0 to 24 hrs) in Sprague-Dawley rat bronchoalveolar lavage fluid at 10 mg/kg, iv administered as single bolus dose; format: ADME, organism-based, Lung; set-up: time < 24 hr, dose 10 mg/kg, route intravenous; details: in vivo
[14] = tested on: Respiratory syncytial virus; assay: microbe, parasite or virus in culture; details: human respiratory syncytial virus, long, HeLaM
[15] = AUC (0 to 24 hrs) in Sprague-Dawley rat plasma at 10 mg/kg, iv administered as single bolus dose; format: ADME, organism-based; set-up: time < 24 hr, dose 10 mg/kg, route intravenous
[16] = tested on: Respiratory syncytial virus; assay: Antiviral activity against respiratory syncytial virus long strain infected in cotton rat assessed as log reduction in epithelial lining fluid viral load at 50 mg/kg, sc single dose administered 24 hrs before viral infection by plaque assay; format: functional; details: route subcutaneous; how it was run: as §1
[17] = tested on: Respiratory syncytial virus; assay: Antiviral activity against respiratory syncytial virus long strain infected in cotton rat assessed as log reduction in epithelial lining fluid viral load at 200 mg/kg, sc single dose administered 24 hrs before viral infection by qRT-PCR assay; format: functional; details: route subcutaneous; how it was run: as §2
[18] = Drug level in Sprague-Dawley rat bronchoalveolar lavage fluid at 10 mg/kg, iv administered as single bolus dose measured after 3 hrs; format: ADME, organism-based, Lung; set-up: dose 10 mg/kg, route intravenous; details: read-out: Drug uptake
[19] = tested on: Respiratory syncytial virus; assay: Antiviral activity against respiratory syncytial virus long strain infected in cotton rat assessed as log reduction in epithelial lining fluid viral load at 200 mg/kg, sc single dose administered 24 hrs before viral infection by plaque assay; format: functional; details: route subcutaneous; how it was run: as §1
[20] = Drug level in Sprague-Dawley rat lung tissue at 10 mg/kg, iv administered as single bolus dose measured after 3 hrs; format: ADME, organism-based; set-up: dose 10 mg/kg, route intravenous; details: read-out: Drug uptake
[21] = tested on: Respiratory syncytial virus; assay: Antiviral activity against respiratory syncytial virus long strain infected in cotton rat assessed as log reduction in epithelial lining fluid viral load at 100 mg/kg, sc single dose administered 24 hrs before viral infection by plaque assay; format: functional; details: route subcutaneous; how it was run: as §1
[22] = tested on: Respiratory syncytial virus; assay: Antiviral activity against respiratory syncytial virus long strain infected in cotton rat assessed as log reduction in epithelial lining fluid viral load at 12.5 mg/kg, sc single dose administered 24 hrs before viral infection by plaque assay; format: functional; details: route subcutaneous; how it was run: as §1

concentration at 3 h [2]: 63 ng/mL
Drug uptake (Plasma): Active
clearance [3]: 143 mL/min/kg
Kp [4]: 122
concentration at 3 h [7]: 23 ng/mL
concentration at 3 h [8]: 392 ng/mL
AUC (Lung): 131000 ng·h/mL
Vd [10]: 55 L/kg
AUC [13]: 170 ng·h/mL
EC50 [14]: 0.07 ng/mL (≈ 0.125 nM)
AUC(0-t) at 24 h [15]: 1100 ng·h/mL
concentration at 3 h [18]: 11 ng/mL
concentration at 3 h [20]: 9400 ng/mL
SMILES: Cc1ccc(CCCO)c(NCc2ccc3nc(NCCCN4CCOCC4)n(Cc4nc(C)ccc4O)c3c2)c1
log10PFU/ml [1]: 0.3
log10PFU/ml [5]: 0.6
log10PFU/ml [6]: 0.5
log10PFU/ml [9]: 1.7
log10PFU/ml [11]: 1.1
Activity [12]: 50%
log10PFU/ml [16]: 0.4
log10PFU/ml [17]: 2.2
log10PFU/ml [19]: 1.2
log10PFU/ml [21]: 0.8
log10PFU/ml [22]: 0.2
